From ChEMBL document CHEMBL4049434, “Radiolabeled Dibenzodiazepinone-Type Antagonists Give Evidence of Dualsteric Binding at the M2 Muscarinic Acetylcholine Receptor” (J Med Chem, 2017)
Calls of active or inactive are those of the source. No cut-off for these calls is given here.

Experiments:
[1] = target: T1, Muscarinic acetylcholine receptor M2 (Homo sapiens, UniProt P08172); assay: Displacement of [3H]UR-AP060 from human muscarinic acetylcholine receptor M2 expressed in CHOK9 cell homogenate after 3 hrs by liquid scintillation counting assay
T1 sequence (P08172 whole entry): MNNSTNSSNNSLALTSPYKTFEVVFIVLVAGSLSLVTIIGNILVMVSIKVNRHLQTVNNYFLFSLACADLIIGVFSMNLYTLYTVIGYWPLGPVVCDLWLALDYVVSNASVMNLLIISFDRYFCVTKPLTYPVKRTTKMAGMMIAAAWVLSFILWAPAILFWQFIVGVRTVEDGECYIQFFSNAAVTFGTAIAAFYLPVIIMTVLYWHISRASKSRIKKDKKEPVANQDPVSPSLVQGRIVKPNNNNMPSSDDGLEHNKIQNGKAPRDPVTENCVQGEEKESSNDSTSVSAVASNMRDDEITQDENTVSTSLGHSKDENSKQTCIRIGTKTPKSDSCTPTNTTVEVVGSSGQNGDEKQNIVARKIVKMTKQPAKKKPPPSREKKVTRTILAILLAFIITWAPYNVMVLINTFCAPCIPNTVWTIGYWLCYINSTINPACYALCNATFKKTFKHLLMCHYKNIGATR

[2] = target: T1, Muscarinic acetylcholine receptor M2; assay: (§1) Competitive antagonist activity at human muscarinic acetylcholine receptor M2 expressed in HEK293 cells coexpressing HA tagged Galpha-protein qi5 assessed as inhibition of 0.1 uM carbachol-induced IP1 accumulation preincubated for 30 mins followed by carbachol addition measured after 1 hr by HTRF assay; format: functional, cell-based
Procedure, shortened: (§2)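 HEK-293 transiently cotransfected with human M2R and Gαqi5-HA. Cells preincubated 30 min with antagonist, then carbachol added (final 0.1, 0.3, 1 or 10 μM), 1 h at 37 °C. IP1 detected by HTRF (620/670 nm emission, 330 nm excitation). At least four independent experiments, each in duplicate.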

[3] = target: T2, Muscarinic acetylcholine receptor M2 (Homo sapiens) (UniProt P08172); assay: as §1; format: functional, cell-based; procedure, shortened: as §2
T2 sequence (whole entry): T1 sequence (P08172 whole entry)

[4] = target: T2, Muscarinic acetylcholine receptor M2 (Homo sapiens); assay: Binding affinity to human muscarinic acetylcholine receptor M2 expressed in CHOK9 cell suspension after 2 hrs by liquid scintillation counting assay; conditions: tested as the 3H-labelled form
[5] = target: T1, Muscarinic acetylcholine receptor M2; assay: as §1, with “10” for “0.1”; format: functional, cell-based; procedure, shortened: as §2
[6] = target: T2, Muscarinic acetylcholine receptor M2 (Homo sapiens); assay: as §1, with “10” for “0.1”; format: functional, cell-based; procedure, shortened: as §2
[7] = target: T2, Muscarinic acetylcholine receptor M2 (Homo sapiens); assay: Antagonist activity at human muscarinic acetylcholine receptor M2 expressed in HEK293 cells coexpressing HA tagged Galpha-protein qi5 assessed as inhibition of 0.3 uM carbachol-induced IP1 accumulation preincubated for 30 mins followed by carbachol addition measured after 1 hr by HTRF assay; format: functional, cell-based; procedure, shortened: as §2
[8] = target: T2, Muscarinic acetylcholine receptor M2 (Homo sapiens); assay: Binding affinity to human muscarinic acetylcholine receptor M2 expressed in CHOK9 cell suspension at Kd in presence of 500-fold excess atropine after 2 hrs by liquid scintillation counting assay relative to control; conditions: tested as the 3H-labelled form
[9] = target: T3, Muscarinic acetylcholine receptor M4 (Homo sapiens, UniProt P08173); assay: Displacement of [3H]NMS from human muscarinic acetylcholine receptor M4 expressed in CHOK9 cells after 3 hrs by liquid scintillation counting assay; format: cell-based
T3 sequence (P08173 whole entry): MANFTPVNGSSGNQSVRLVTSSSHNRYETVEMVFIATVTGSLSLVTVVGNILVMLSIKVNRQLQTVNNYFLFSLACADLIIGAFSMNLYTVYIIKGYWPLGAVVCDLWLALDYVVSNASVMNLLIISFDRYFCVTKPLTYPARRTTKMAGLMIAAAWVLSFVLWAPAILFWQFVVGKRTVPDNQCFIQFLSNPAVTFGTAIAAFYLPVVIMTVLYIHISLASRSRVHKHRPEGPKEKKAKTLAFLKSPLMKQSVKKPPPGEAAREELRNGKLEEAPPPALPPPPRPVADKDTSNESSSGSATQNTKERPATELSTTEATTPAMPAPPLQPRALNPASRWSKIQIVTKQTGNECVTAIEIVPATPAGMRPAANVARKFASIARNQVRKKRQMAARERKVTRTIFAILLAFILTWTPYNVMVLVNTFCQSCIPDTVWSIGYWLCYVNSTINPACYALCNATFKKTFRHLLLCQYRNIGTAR

[10] = target: T2, Muscarinic acetylcholine receptor M2 (Homo sapiens); assay: Agonist activity at human muscarinic acetylcholine receptor M2 expressed in HEK293 cells coexpressing HA tagged Galpha-protein qi5 assessed as induction of IP1 accumulation measured after 1 hr by HTRF assay; format: functional, cell-based
Procedure, shortened: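 HEK-293 transiently cotransfected with human M2R and Gαqi5-HA, seeded 24 h before assay (10000 cells/well). Compounds in stimulation buffer (1 pM–100 μM final) 1 h at 37 °C; IP1 read by HTRF (620/670 nm, excitation 330 nm) after 60 min with detection reagents at rt. Duplicate, three experiments, carbachol as reference.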

[11] = target: T2, Muscarinic acetylcholine receptor M2 (Homo sapiens); assay: Binding affinity to human muscarinic acetylcholine receptor M2 expressed in live adherent CHOK9 cells after 2 hrs by liquid scintillation counting assay; format: cell-based; conditions: tested as the 3H-labelled form
Procedure, shortened: (§3)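 Live adherent CHO-hM2 cells in L15 medium with 1% BSA, 23 ± 1 °C, 2 h incubation. Competition at 2 nM radioligand; additional 4, 8, 15 and 30 nM in W84 experiments. […] Saturation data fitted one-site; competition by four-parameter logistic fits; at least three experiments in triplicate.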

[12] = target: T2, Muscarinic acetylcholine receptor M2 (Homo sapiens); assay: Binding affinity to human muscarinic acetylcholine receptor M2 expressed in CHOK9 cells assessed as dissociation half life after 105 mins by liquid scintillation counting assay; format: cell-based; conditions: tested as the 3H-labelled form
[13] = target: T4, Muscarinic acetylcholine receptor M1 (Homo sapiens, UniProt P11229); assay: Displacement of [3H]NMS from human muscarinic acetylcholine receptor M1 expressed in CHOK9 cells after 3 hrs by liquid scintillation counting assay; format: cell-based
T4 sequence (P11229 whole entry): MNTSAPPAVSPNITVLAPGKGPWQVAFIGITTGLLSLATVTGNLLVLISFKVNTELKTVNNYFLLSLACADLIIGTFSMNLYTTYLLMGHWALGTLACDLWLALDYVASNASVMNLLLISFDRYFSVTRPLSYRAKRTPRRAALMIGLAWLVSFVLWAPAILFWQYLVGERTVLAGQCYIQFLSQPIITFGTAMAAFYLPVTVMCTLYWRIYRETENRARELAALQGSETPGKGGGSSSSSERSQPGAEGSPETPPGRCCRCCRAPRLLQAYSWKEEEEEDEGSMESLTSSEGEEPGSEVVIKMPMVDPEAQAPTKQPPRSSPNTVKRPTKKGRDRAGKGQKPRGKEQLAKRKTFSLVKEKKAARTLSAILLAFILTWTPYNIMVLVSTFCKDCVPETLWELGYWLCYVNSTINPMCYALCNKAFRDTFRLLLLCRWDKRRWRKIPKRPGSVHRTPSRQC

[14] = target: T2, Muscarinic acetylcholine receptor M2 (Homo sapiens); assay: Binding affinity to human muscarinic acetylcholine receptor M2 expressed in live adherent CHOK9 cells at Kd in presence of 500-fold excess atropine after 2 hrs by liquid scintillation counting assay relative to control; format: cell-based; conditions: tested as the 3H-labelled form; procedure, shortened: as §3
[15] = target: Muscarinic acetylcholine receptor M3 (Homo sapiens, UniProt P20309); assay: Displacement of [3H]NMS from human muscarinic acetylcholine receptor M3 expressed in CHOK9 cells after 3 hrs by liquid scintillation counting assay; format: cell-based
Chain of Muscarinic acetylcholine receptor M3 (P20309 whole entry): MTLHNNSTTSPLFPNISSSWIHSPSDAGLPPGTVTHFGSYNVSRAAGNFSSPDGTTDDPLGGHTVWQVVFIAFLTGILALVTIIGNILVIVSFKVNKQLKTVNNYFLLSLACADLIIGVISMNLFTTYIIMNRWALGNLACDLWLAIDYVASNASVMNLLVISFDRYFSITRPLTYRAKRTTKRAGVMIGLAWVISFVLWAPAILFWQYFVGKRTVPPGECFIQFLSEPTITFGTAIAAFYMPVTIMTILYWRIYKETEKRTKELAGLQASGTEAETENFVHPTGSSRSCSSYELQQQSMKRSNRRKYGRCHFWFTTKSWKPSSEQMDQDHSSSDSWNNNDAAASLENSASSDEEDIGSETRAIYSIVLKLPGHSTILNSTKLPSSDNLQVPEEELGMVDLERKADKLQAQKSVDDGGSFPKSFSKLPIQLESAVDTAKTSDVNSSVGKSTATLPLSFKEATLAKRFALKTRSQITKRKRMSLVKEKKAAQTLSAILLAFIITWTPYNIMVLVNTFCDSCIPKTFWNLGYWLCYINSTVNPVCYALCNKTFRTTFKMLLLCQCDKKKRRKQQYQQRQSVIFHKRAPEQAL

CCC(=O)NCc1cc(C(=O)NCCNC(=O)CCc2cn(CCCCC3CCN(CC(=O)N4c5ccccc5NC(=O)c5ccccc54)CC3)cn2)cc(C(=O)NCCNC(=O)CCc2cn(CCCCC3CCN(CC(=O)N4c5ccccc5NC(=O)c5ccccc54)CC3)cn2)c1.O=C(O)C(F)(F)F.O=C(O)C(F)(F)F.O=C(O)C(F)(F)F.O=C(O)C(F)(F)F
Ki [1]: 1.05 nM | IC50 [2]: 16.6 nM | inhibition [3]: Dose-dependent effect | Bmax (disintegrations/minute) [4]: 1800 | IC50 [5]: 263 nM | inhibition [6]: Dose-dependent effect | inhibition [7]: Dose-dependent effect | pKb [7]: 7.36 | Activity [8]: < 15% | Ki [9]: 0.468 nM | Activity [10]: inactive | Bmax (disintegrations/minute) [11]: 1200 | T1/2 [12]: 1.1 h | Ki [13]: 1.51 nM | Activity [14]: > 60% | Ki [15]: 15.5 nM
